Experimental data taken from PMC10691213 (Proceedings of the National Academy of Sciences of the …, 2023).

Key:
HEK293T cells [1] = assay type: cell-based, human; conditions: 500 nM anisomycin 1 h
Method in brief: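 HEK293T cells were transiently transfected (polyethyleneimine) with FLAG-MLXIPL or TACC1 plasmid. Where indicated, cells were pre-treated with 50 μM SB203580 for 1 h at 37 °C, then given 500 nM anisomycin or 0.001% DMSO vehicle for 1 h at 37 °C. Lysates were clarified and equal protein (BCA) resolved on 5% gels with […] Phos-tag plus 50 μM MnCl2, or by standard SDS-PAGE, then immunoblotted.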

HEK293T cells [2] = assay: MS analysis of TACC1 / MLXIPL phosphopeptides isolated from HEK293T cells; assay type: cell-based, human; conditions: serum-starved, 500 nM trametinib pre-treatment 1 h, EGF 5 min

COc1ccc(C[C@H]2NC[C@H](O)[C@H]2OC(C)=O)cc1 [Anisomycin, anisomycin]
phosphorylation of TACC1 (mobility shift) (HEK293T cells [1]): did not induce phosphorylation

C[S+]([O-])c1ccc(-c2nc(-c3ccncc3)c(-c3ccc(F)cc3)[nH]2)cc1 (stereo not drawn) [SB203580]
anisomycin-induced MLXIPL phosphorylation (mobility shift) (HEK293T cells [1]; 50 μM SB203580 pre-treatment 1 h): partly dependent on p38α/β

CC(=O)Nc1cccc(-n2c(=O)n(C3CC3)c(=O)c3c(Nc4ccc(I)cc4F)n(C)c(=O)c(C)c32)c1 [trametinib]
EGF-stimulated TACC1 Ser231 phosphorylation (HEK293T cells [2]): blocked
